From ChEMBL document CHEMBL1138476 (J Med Chem, 2009)
≈ marks a conversion by molar mass, not a printed value. Calls of active or inactive are those of the source. No cut-off for these calls is given here.

Columns and labels:
Canis familiaris [1] = assay: Effect on respiratory function in spontaneously breathing mongrel dog assessed as change in respiration rate at 5 mg/kg after intravenous infusion for 15 mins (RVb= -6.4+/-4.0 %); format: functional, Canis lupus familiaris
[2] = Elimination half life in chimpanzee at 1 mg/kg, po; format: ADME, organism-based, Pan troglodytes; design: dose 1 mg/kg, route oral; conditions: in vivo, read-out: beta t1/2 (converted)
Summary of the method: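 Two alert chimpanzees were given 1 mg/kg po as a 1 mg/mL suspension in 50:50 (v/v) 0.5% methylcellulose and Tang orange juice containing 1% Tween-80. EDTA blood was taken predose and at 2–96 h. Bioavailability was calculated against a 0.5 mg/kg iv dose given to one animal.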

Rattus norvegicus [3] = assay: Anxiolytic activity in rat assessed as increase in time spent on open arm at 18 mg/kg, po by elevated plus-maze test; format: functional, organism-based; design: dose 18 mg/kg
Summary of the method: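 Rat elevated plus maze: percent of test time spent in the open arms. Oral dosing in 0.25% Methocel 60 min before testing; n = 12 per dose, mean ± SEM. Analysed by ANOVA followed by Fisher's LSD comparisons against vehicle.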

Canis familiaris [4] = assay: Effect on respiratory function in spontaneously breathing mongrel dog assessed as change in airway resistance at 5 mg/kg after intravenous infusion for 60 mins (RVb= 17.3+/-15.1 %); format: functional, Canis lupus familiaris
[5] = Clearance in chimpanzee at 0.5 mg/kg, iv; format: ADME, organism-based, Pan troglodytes; design: dose 0.5 mg/kg, route intravenous; conditions: in vivo
Summary of the method: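 Chimpanzee PK. Oral: 1 mg/kg in two alert animals, given as a 1 mg/mL suspension in 50–50 (v/v) 0.5% methylcellulose/Tang orange juice with 1% Tween-80. IV: 0.5 mg/kg in one animal in 10% DMAC, 70% propylene glycol and deionized water, infused over 10 min (0.2 mL/kg). EDTA blood was taken predose and at 2–96 h; iv sampling added 6, 15 and 30 min.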

Canis familiaris [6] = assay: Effect on respiratory function in spontaneously breathing mongrel dog assessed as change in minute volume at 5 mg/kg after intravenous infusion for 60 mins (RVb= -13.4+/-10.7 %); format: functional, Canis lupus familiaris
Rattus norvegicus [7] = assay: Toxicity in rat assessed as total distance traveled at 10 mg/kg, po after 1 hr by spontaneous locomotor test; format: functional
Summary of the method: (§1)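 Rat spontaneous locomotor activity test with oral dosing in 0.25% Methocel 1 h before testing, at doses up to 100 mg/kg. Values are mean ± SEM, with N rats per group, compared with the vehicle (zero-dose) group.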

Canis familiaris [8] = assay: Effect on respiratory function in spontaneously breathing mongrel dog assessed as change in mean arterial pressure at 5 mg/kg after intravenous infusion for 6 mins (RVb= 1.5+/-0.9 %); format: functional, Canis lupus familiaris, Artery
Rattus norvegicus [9] = assay: Effect on acute renal function in rat assessed as change in glucose level in urine per 100 gm body weight at 30 mg/kg, po (RVb= 9.9+/-1.9 mg/dl); format: functional
[10] = Solubility in 0.01 N HCl at pH 2.5; format: physicochemical
Canis familiaris [11] = assay: Effect on respiratory function in spontaneously breathing mongrel dog assessed as change in tidal volume at 5 mg/kg after intravenous infusion for 60 mins (RVb= 13.0+/-10.3 %); format: functional, Canis lupus familiaris
Canis familiaris [12] = assay: Effect on respiratory function in spontaneously breathing mongrel dog assessed as change in pulmonary compliance at 5 mg/kg after intravenous infusion for 30 mins (RVb= -2.8+/-4.0 %); format: functional, Canis lupus familiaris
Rattus norvegicus [13] = assay: Effect on acute renal function in rat assessed as change in urine phosphate level per 100 gm body weight at 30 mg/kg, po (RVb= 8.7+/-2.3 mg/dl); format: functional
Canis familiaris [14] = assay: Cardiovascular activity in mechanically ventilated mongrel dog at assessed as increase in contractility at 3 mg/kg to 5 mg/kg, iv by dose escalation study
[15] = Plasma concentration in spontaneously breathing dog at 5 mg/kg, iv after 30 mins; format: ADME, organism-based, Canis lupus familiaris; design: dose 5 mg/kg, route intravenous
Summary of the method: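 Spontaneously breathing, barbiturate-anesthetized mongrel dogs (n = 4) infused iv at 5.0 mg/kg over 6 min. Total pooled plasma concentrations taken at 6, 15, 30 and 60 min.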

Substance-K receptor = target: T1, Substance-K receptor (Homo sapiens, UniProt P21452); assay: Binding affinity to human neurokinin 2 receptor
T1 sequence (P21452 whole entry): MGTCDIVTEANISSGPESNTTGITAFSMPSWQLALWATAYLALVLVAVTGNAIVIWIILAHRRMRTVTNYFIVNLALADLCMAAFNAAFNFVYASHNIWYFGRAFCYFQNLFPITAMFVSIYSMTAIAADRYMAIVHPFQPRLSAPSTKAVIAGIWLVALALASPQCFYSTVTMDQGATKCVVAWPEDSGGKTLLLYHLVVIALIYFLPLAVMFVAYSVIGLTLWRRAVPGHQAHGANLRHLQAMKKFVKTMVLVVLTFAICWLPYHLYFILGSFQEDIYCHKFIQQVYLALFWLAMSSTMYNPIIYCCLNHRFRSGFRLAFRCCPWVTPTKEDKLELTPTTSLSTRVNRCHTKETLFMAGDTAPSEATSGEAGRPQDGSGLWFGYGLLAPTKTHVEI
Summary of the method: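 Human neurokinin 2 receptor binding, contracted out as part of a broad screen.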

Rattus norvegicus [16] = assay: Ex vivo receptor occupancy of CRF receptor in rat brain at 30 mg/kg, po by [125I]sauvagine binding and autoradiography relative to control; format: functional
Summary of the method: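 Rats were given 0.3, 1, 3, 10 or 30 mg/kg po in 0.25% Methocel 60 min before sacrifice. Brains were removed, sectioned and frozen at −80 °C. Ex vivo CRF receptor binding gave occupancy relative to vehicle-treated rats, reported as mean ± SEM.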

Canis familiaris [17] = assay: Effect on respiratory function in spontaneously breathing mongrel dog assessed as change in peak expiratory flow at 5 mg/kg after intravenous infusion for 60 mins (RVb= 0.4+/-6.7 %); format: functional, Canis lupus familiaris
[18] = Plasma concentration in dog at 1 mg/kg after intravenous infusion for 30 mins; format: ADME, organism-based, Canis lupus familiaris; design: dose 1 mg/kg, route intravenous
Rattus norvegicus [19] = assay: Toxicity in rat assessed as total distance traveled at 30 mg/kg, po after 1 hr by spontaneous locomotor test; format: functional; summary of the method: as §1
[20] = target: T2, Corticotropin-releasing factor-binding protein (Homo sapiens, UniProt P24387); assay: Binding affinity to human recombinant CRF binding protein
T2 sequence (P24387 whole entry): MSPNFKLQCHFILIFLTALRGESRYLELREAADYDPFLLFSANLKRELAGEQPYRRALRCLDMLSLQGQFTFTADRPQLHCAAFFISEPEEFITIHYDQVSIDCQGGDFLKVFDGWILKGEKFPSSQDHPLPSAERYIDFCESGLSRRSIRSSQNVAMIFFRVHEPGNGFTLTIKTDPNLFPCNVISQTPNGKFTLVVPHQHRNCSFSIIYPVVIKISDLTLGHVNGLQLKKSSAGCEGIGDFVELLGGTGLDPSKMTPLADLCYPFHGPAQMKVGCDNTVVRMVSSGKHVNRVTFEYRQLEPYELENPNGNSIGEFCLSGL

Canis familiaris [21] = assay: Effect on respiratory function in spontaneously breathing mongrel dog assessed as change in respiration rate at 5 mg/kg after intravenous infusion for 6 mins (RVb= -8.3+/-8.3 %); format: functional, Canis lupus familiaris
[22] = Solubility in acetone; format: physicochemical
Canis familiaris [23] = assay: Effect on respiratory function in spontaneously breathing mongrel dog assessed as change in tidal volume at 5 mg/kg after intravenous infusion for 30 mins (RVb= 6.1+/-5.6 %); format: functional, Canis lupus familiaris

For `CC[C@@H](C)Nc1nc(C)nc2c(-c3ccc(OC)nc3C)c(C)nn12` [PEXACERFONT], the Activity (Canis familiaris [1]) was -3.1%, the half-life [2] was 1560 min and the Activity (Rattus norvegicus [3]) was “Active”. It also gave an Activity (Canis familiaris [4]) of -23.6%, a clearance [5] of 2 mL/min/kg and an Activity (Canis familiaris [6]) of -6%. For the same molecule, the Activity (Rattus norvegicus [7]) was 3695 cm, the Activity (Canis familiaris [8]) was 3.8% and the Activity (Rattus norvegicus [9]) was 4.4 mg/dL. For the same molecule, the solubility [10] was 16.3 mg/mL (≈ 47.9 mM), the Activity (Canis familiaris [11]) was 11.5% and the Activity (Canis familiaris [12]) was -22.3%. It also gave an Activity (Rattus norvegicus [13]) of 4.6 mg/dL, an Activity (Canis familiaris [14]) of 200 mmHg/s and a concentration at 0.5 h [15] of 412 nM. It also gave an IC50 (Substance-K receptor) of 4.9 µM, an Activity (Rattus norvegicus [16]) of 85% and an Activity (Canis familiaris [17]) of 7.5%. For the same molecule, the concentration at 0.5 h [18] was 473 nM, the Activity (Rattus norvegicus [19]) was 4846 cm and the IC50 [20] was over 1000 nM. The Activity (Canis familiaris [21]) was 37.5%, the solubility [22] was 460 mg/mL (≈ 1350 mM) and the Activity (Canis familiaris [23]) was -15.2%.
